Measurements as given in ChEMBL document CHEMBL1671820, “Incorporation of basic side chains into cryptolepine scaffold: structure-antimalarial activity relationships and mechanistic studies” (J Med Chem, 2011).
The source made the active and inactive calls. No cut-off for these calls is given here.

Columns and labels:
Vero = test: Cytotoxicity against african green monkey Vero cells after 48 hrs by MTT assay; type: cell-based; conditions: Chlorocebus sabaeus
In short: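 Vero monkey kidney cells in DMEM with 10% FBS at 37 C, 7% CO2; seeded 15000 cells/well and adhered overnight. Log dilutions from 30 mg/mL DMSO stock, 48 h exposure. MTT at 0.5 mg/mL final for 2 h; formazan dissolved in 95% ethanol, read at 570 nm. Viability relative to DMSO-medium wells; IC50 from concentration–viability curve; doxorubicin as standard.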

Heme = test: Binding affinity to heme by UV-visible titration
In short: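 Hematin monomer (FPIX-OH, 10 μM) in pH 5.5 HEPES-buffered 40% DMSO v/v at 25 C, titrated with ligand from 100 μM solution until above hematin concentration. Stirred 1 min per addition; spectra 230–500 nm, Soret change at 402 nm. Absorbance dilution-corrected, nonlinear fit for Kd; Kass calculated from Kd.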

Plasmodium falciparum [1] = test: Antiplasmodial activity against chloroquine-sensitive, mefloquine-resistant ring stage Plasmodium falciparum D6 infected in human red blood cells after 48 hrs; type: functional, organism-based; conditions: D6, 48 h
[2] = Drug uptake in Plasmodium falciparum infected in human erythrocyte food vacuoles at 5 uM after 3 hrs by fluorescence microscopy; type: ADME, cell-based
In short: (§1)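 Human erythrocyte P. falciparum culture at 1.9% parasitemia, given 5 μM compound or DMSO solvent control for 3 h at room temperature in the dark. Washed gently with PBS, placed on poly-Lys-coated coverslips and imaged directly by phase contrast and fluorescence microscopy, 100× oil objective.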

Plasmodium falciparum [3] = test: Antiplasmodial activity against chloroquine-sensitive ring stage Plasmodium falciparum 3D7 infected in human red blood cells after 48 hrs; type: functional, organism-based; conditions: 3D7, 48 h
[4] = Drug uptake in Plasmodium falciparum infected in human erythrocyte nucleus at 5 uM after 3 hrs by fluorescence microscopy; type: ADME, cell-based; in short: as §1
Plasmodium berghei = test: Antiplasmodial activity against GFP-expressing liver stage Plasmodium berghei sporozoites infected in human Huh-7 cells at 5 uM by fluorescence activated cell sorting based method; type: functional, organism-based
In short: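 Huh7 human hepatoma cells infected with GFP-expressing P. berghei sporozoites, compound at 5 μM. Read-out by FACS: invasion as % GFP-positive cells 2 h after sporozoite addition; development as GFP fluorescence intensity of positive cells at 48 h. Cells trypsinized for 5 min at 37 C, then resuspended in 2% FCS/PBS before analysis.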

[5] = Inhibition of Plasmodium falciparum falcipain 3
[6] = Selectivity index, ratio of IC50 for african green monkey Vero cells to IC50 for chloroquine-resistant ring stage Plasmodium falciparum W2; type: toxicity, cell-based; conditions: read-out: Ratio IC50
In short: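 Vero IC50 divided by W2 IC50. Vero: 15000 cells/well adhered overnight, then log dilutions from 30 mg/mL DMSO stock for 48 h. MTT 0.5 mg/mL final for 2 h at 37 C, formazan dissolved in 95% ethanol, A570 read against DMSO vehicle as 100% viability. W2: 48 h YOYO-1 flow-cytometric growth assay in human erythrocytes.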

Nucleic Acid [7] = test: Binding affinity to s(GATCCTAGGATC)2-DNA by UV-visible spectrophotometry; type: nucleic-acid assay
Plasmodium falciparum [8] = test: Resistance index, ratio of IC50 for chloroquine-resistant ring stage Plasmodium falciparum W2 to IC50 for chloroquine-sensitive ring stage Plasmodium falciparum 3D7; type: functional
In short: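 W2 IC50 divided by 3D7 IC50. Both were measured by 48 h YOYO-1 flow-cytometric growth assay on sorbitol-synchronised 1% ring-stage cultures in human erythrocytes at 37 C under 3% O2.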

Plasmodium falciparum [9] = test: Antiplasmodial activity against chloroquine and pyrimethamine-resistant ring stage Plasmodium falciparum V1/S infected in human red blood cells after 48 hrs; type: functional, organism-based
[10] = Inhibition of Plasmodium falciparum falcipain 2
Nucleic Acid [11] = test: Binding affinity to s(GATCCTAGGATC)2-DNA by fluorescence spectroscopy; type: nucleic-acid assay
In short: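 Buffer 0.01 M phosphate pH 7.4, 0.1 M NaCl, 25.0 C, 1 cm quartz cuvettes. Fluorescence: excitation 339 nm, emission 450–500 nm. Dilution-corrected intensity change fitted to single-site binding for Kd; Kass taken as 1/Kd.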

Nucleic Acid [12] = test: Binding affinity to DNA assessed as quenching fluorescence intensity by UV-visible spectrophotometry; type: nucleic-acid assay
[13] = Inhibition of hematin assessed as quenching fluorescence intensity at 1:1 drug-hematin ratio by UV-visible titration; type: functional; conditions: dose or concentration not given here
Plasmodium falciparum [14] = test: Antiplasmodial activity against chloroquine-resistant ring stage Plasmodium falciparum W2 infected in human red blood cells after 48 hrs; type: functional, organism-based; conditions: W2, 48 h

Compound | IC50 (Vero) [µM] | Ka (Heme) [×10⁶ /M] | IC50 (Plasmodium falciparum [1]) [µM] | Drug uptake [2] | IC50 (Plasmodium falciparum [3]) [µM] | Drug uptake [4] | Activity (Plasmodium berghei) | IC50 [5] [µM] | selectivity ratio [6] | Ka (Nucleic Acid [7]) [×10⁶ /M] | Ratio IC50 (Plasmodium falciparum [8]) | IC50 (Plasmodium falciparum [9]) [µM] | IC50 [10] [µM] | Ka (Nucleic Acid [11]) [×10⁶ /M] | Activity (Nucleic Acid [12]) [%] | inhibition [13] [%] | IC50 (Plasmodium falciparum [14]) [µM]
C[n+]1c2ccccc2cc2[n-]c3ccccc3c21.Cl [CRYPTOLEPINE HYDROCHLORIDE] | 1.05 | 0.045 | 0.222 | Active | 0.424 | Active | inactive | > 50 | 1.4 | 0.25 | 2.9 | 0.259 | 38 | – | – | – | –
C[n+]1c2ccccc2c(NC2CCNCC2)c2[nH]c3ccccc3c21.[Cl-] | 62 | 0.154 | 0.059 | Active | 0.023 | Active | inactive | 7.9 | 1410 | – | 0.7 | 0.06 | 6.39 | 0.74 | 20 | 60 | –
C[n+]1c2ccccc2c(NCCCN)c2[nH]c3ccccc3c21.[Cl-] | 10 | 0.18 | 0.071 | – | 0.054 | – | – | 14 | 371 | – | 0.2 | 0.133 | 11 | 0.25 | – | – | 0.026
